Results on 4 compounds are retold here after ChEMBL document CHEMBL5620402, “Development of submicromolar 17β-HSD10 inhibitors and their in vitro and in vivo evaluation” (Eur J Med Chem, 2023).

The target of data set [1] is T1, Amine oxidase [flavin-containing] A (Sus scrofa, UniProt Q6Q2J0).
T1 sequence (Q6Q2J0 whole entry): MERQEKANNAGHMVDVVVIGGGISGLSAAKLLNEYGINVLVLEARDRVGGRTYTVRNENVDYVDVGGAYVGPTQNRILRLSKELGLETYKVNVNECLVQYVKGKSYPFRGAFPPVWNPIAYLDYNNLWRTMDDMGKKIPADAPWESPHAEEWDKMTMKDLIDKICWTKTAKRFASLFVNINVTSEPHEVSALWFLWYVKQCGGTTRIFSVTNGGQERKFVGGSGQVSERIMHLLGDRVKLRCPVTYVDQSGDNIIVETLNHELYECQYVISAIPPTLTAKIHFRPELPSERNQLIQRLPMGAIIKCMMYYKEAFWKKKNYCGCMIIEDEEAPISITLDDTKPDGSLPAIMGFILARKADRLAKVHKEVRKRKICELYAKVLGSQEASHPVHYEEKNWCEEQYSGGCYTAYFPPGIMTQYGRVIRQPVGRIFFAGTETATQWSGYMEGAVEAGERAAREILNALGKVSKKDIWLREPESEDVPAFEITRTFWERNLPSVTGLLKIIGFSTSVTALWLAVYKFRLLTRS
Kind of data set: Inhibition of pig brain mitochondrial MAO-A using [3H]5-HT as substrate incubated for 60 mins by liquid scintillation counting analysis. It counts as mitochondria, Mitochondria. A digest of the protocol:
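Pig brain mitochondria were preincubated with drug at 5–7 concentrations (1–1000 μM) for 60 min at 37 °C. Radiolabelled substrate was then added: [3H]5-HT for MAO-A (20 min) or [14C]PEA for MAO-B (1 min). The aldehyde product was counted by liquid scintillation. IC50 came from four-parameter logistic fits; mean ± SE of ≥2 runs.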

Data set [2] has as its target T2, 3-hydroxyacyl-CoA dehydrogenase type-2 (Homo sapiens) (UniProt Q99714).
T2 sequence (whole entry): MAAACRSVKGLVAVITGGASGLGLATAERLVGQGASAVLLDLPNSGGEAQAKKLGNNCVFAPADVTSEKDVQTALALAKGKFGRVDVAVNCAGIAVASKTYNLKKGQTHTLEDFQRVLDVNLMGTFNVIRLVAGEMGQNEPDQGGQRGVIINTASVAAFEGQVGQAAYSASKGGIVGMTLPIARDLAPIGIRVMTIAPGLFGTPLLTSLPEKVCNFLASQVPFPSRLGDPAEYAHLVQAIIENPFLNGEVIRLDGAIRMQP
The data set is described as follows: Inhibition of recombinant 17beta-HSD10 (unknown origin) expressed in Escherichia coli BL21 (DE3) assessed as residual activity at 10 uM using acetoacetyl-CoA as substrate by SAAC method relative to control. A digest of the protocol: (§1)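 Recombinant 17β-HSD10 from E. coli BL21(DE3), 0.15 μg, was mixed with 320 μmol/L NADH in Tris-HCl pH 7.4 assay buffer. It was preincubated 5 min at 37 °C with 1 or 10 μM inhibitor or vehicle, then 320 μmol/L acetoacetyl-CoA was added. A340 was followed for 5 min. Residual activity is % of control, triplicate mean ± SD, with t-test versus control.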

Data set [3] has as its target T2, 3-hydroxyacyl-CoA dehydrogenase type-2 (Homo sapiens). Kind of data set: Inhibition of recombinant 17beta-HSD10 (unknown origin) expressed in Escherichia coli BL21 (DE3) assessed as residual activity at 1 uM using acetoacetyl-CoA as substrate by SAAC method relative to control. The essentials: as §1
Data set [4] in a line: Tmax in male albino Wistar rat plasma at 60 mg/kg, po measured upto 1440 mins by HPLC-MS analysis. It counts as ADME, organism-based. The essentials:
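Single oral gavage of a 16 mM solution (blunt needle via oesophagus into stomach) to male wild-type rats, in 10% NMP, 25% Kolliphor EL and 65% saline. Three animals were killed at each of 15 time points from 5 to 1440 min and exsanguinated. Plasma levels were measured by HPLC-MS. Non-compartmental analysis gave mean ± SE of three.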

The species entered for data set [5] is Sus scrofa. The data set is described as follows: Inhibition of pig brain mitochondrial Complex II and III assessed as antimycin A-sensitive rate of cytochrome c reduction upon addition of succinate by measuring activity by spectrophotometric ally method (reference value: 100 + /- 5.6%). On the set-up: scale not given: the % may be the effect or the level left. The conditions noted are these: Mitochondria.

Data set [6] has as its system HEK293. The data set is described as follows: Cytotoxicity against human HEK293 cells assessed as change in ATP level at 1 uM measured after 48 hrs by CellTiter-Glo assay. The note with it: hek293, 48 h. It counts as toxicity, cell-based. A digest of the protocol:
(§2)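 HEK293 or SH-SY5Y cells in DMEM with 10% FBS, 2 mM glutamine and NEAA were seeded at 7,500 cells per well and grown 24 h. They were then exposed to 1 or 10 μM compound (final 1% DMSO) for 48 h. ATP was read by CellTiter-Glo luminescence after CellTox Green, normalised to 1% DMSO and 100 μM valinomycin controls. At least two experiments in tetraplicate.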

In data set [7] the target is T2, 3-hydroxyacyl-CoA dehydrogenase type-2 (Homo sapiens). Kind of data set: Binding affinity to 17beta-HSD10 (unknown origin) assessed as increase in denaturation temperature by differential scanning fluorimetry (DSF) assay. The note with it: dose 25-50 µM. The essentials: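 Thermal shift assay with 1.43 μM 17β-HSD10 in 100 mM potassium phosphate pH 8.0 with SYPRO Orange (1:1000). Compounds were tested at 25 and 50 μmol/L. Fluorescence (Ex/Em 490/575) was recorded over 25–90 °C at 1 °C/min and Tm taken from melting curves. Triplicate; mean ± SD.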
Background: In DSF a fluorescence change marks the thermal transition of the protein.

Data set [8] can be described thus: Inhibition of complex II linked mitochondrial respiration in isolated pig brain mitochondria by O2k respirometry. On the set-up: species or system Sus scrofa. The essentials:
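Respirometry (Oxygraph-2k) of purified pig brain cortex mitochondria in state 3. Substrates were malate + pyruvate + ADP (Complex I) or ADP + rotenone + succinate (Complex II). One chamber was titrated with compound (10–20 concentrations, final 1.25–500 μM) and the other with DMSO; rates were expressed relative to DMSO. IC50 came from four-parameter logistic fits.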

Data set [9] can be described thus: AUC (0 to 1440 mins) in male albino Wistar rat brain at 60 mg/kg, po measured upto 1440 mins by HPLC-MS analysis. The note with it: in vivo, 24 h. It counts as ADME, organism-based. The essentials:
(§3)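 Oral gavage via blunt needle into the stomach of male wild-type rats. Dose was 60 mg/kg from a 16 mM solution in 10% NMP, 25% Kolliphor EL and 65% saline. Rats were sacrificed at 15 time-points from 5 to 1440 min, 3 per point. Plasma and brain were analysed by HPLC-MS with non-compartmental analysis; values are mean ± SE of three.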

A short description of data set [10]: Aqueous solubility, logS of the compound at pH 7.4 phosphate buffer by nephelometry assay. It counts as physicochemical. The essentials:
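Nephelometry of compound suspensions in phosphate buffer pH 7.4. Stock was 160 μg/mL, sonicated and auto-diluted over 0–160 μg/mL, with higher stocks (640 μg/mL, 2.54 mg/mL) used if needed. Wells were shaken 30 s and laser-scanned. Solubility was derived by segmental linear regression.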

The test system of data set [11] is SH-SY5Y. The data set is described as follows: Cytotoxicity against human SH-SY5Y cells assessed as change in ATP level at 10 uM measured after 48 hrs by CellTiter-Glo assay. It counts as toxicity, cell-based. The essentials:
as §2
On the technique in general: Cellular ATP, detected with luciferase, serves as a proxy for viable cell number.

The subject of data set [12] is SH-SY5Y. Kind of data set: Cytotoxicity against human SH-SY5Y cells assessed as change in ATP level at 1 uM measured after 48 hrs by CellTiter-Glo assay. It counts as toxicity, cell-based. A digest of the protocol: as §2
A short description of data set [13]: Tmax in male albino Wistar rat brain at 60 mg/kg, po measured upto 1440 mins by HPLC-MS analysis. It counts as ADME, organism-based. The essentials:
as §3

A short description of data set [14]: AUC (0 to 1440 mins) in male albino Wistar rat plasma at 60 mg/kg, po measured upto 1440 mins by HPLC-MS analysis. It counts as ADME, organism-based. The note with it: in vivo, 24 h. The essentials:
as §3

Consider `CC(=O)Nc1ccc2nc(NC(=O)Nc3ccc(O)c(Cl)c3)sc2c1`, for which the IC50 (in general, the concentration needed to halve the response being measured) in data set [1] (read-out: IC50) amounted to 5.8 µM; in [8] it was 27 µM. In addition, the Activity in data set [2] is 22%; in [3] it was 49.5%; in data set [5], 97.4%; in [6] it was “Non-Toxic”; in data set [7] it was “Dose-Dependent Effect”; in [11] it was “Non-Toxic”. In addition, the Activity result in [12] is “Non-Toxic”. Also, the Tmax in data set [4] and in [13] was 35 min in each case. For the same compound, the AUC in data set [9] came to 15749 pmol·min; in [14], 1431047 pmol·min. The compound also gave a logS0 in [10] of -4.55.
In the case of `O=C(Nc1ccc(O)c(Cl)c1)Nc1nc2ccc(C(=O)O)cc2s1`, the IC50 stood at 85 µM in [1] (read-out: IC50) and 260 µM in data set [8]. The Activity in data set [2] is 17.5%; in data set [3], 50%; in data set [6], “Non-Toxic”; in [7], “Dose-Dependent Effect”; in data set [11] it was “Non-Toxic”; in data set [12], “Non-Toxic”. The time of peak concentration (Tmax) – broadly, the time from dosing to the highest level – was 25 min in data set [4] and 40 min in [13]. The results for the AUC in [9] and in data set [14] were 20135 pmol·min and 212993 pmol·min, respectively. This compound also had a logS0 in data set [10] of -4.36.
With `COc1ccc2nc(NC(=O)Nc3ccc(O)c(C(F)(F)F)c3)sc2c1`, the half-maximal inhibitory concentration (IC50) in data set [1] (read-out: IC50) came to 79 µM; in data set [8], 98 µM. Further, the Activity was 13% in data set [2]; 39.8% in data set [3]; 52.2% in data set [5]; “Non-Toxic” in [6]; “Toxic” in data set [11]. The same compound yielded a logS0 in data set [10] of -4.48.
Turning to `NC(=O)c1ccc2nc(NC(=O)Nc3ccc(O)c(Cl)c3)sc2c1`, in [1], the IC50 entry is recorded as “Not Active”. Also, the Activity in data set [2] is 38.3%; in [3], 50%; in [5] it was 99.7%; in data set [6], “Non-Toxic”; in data set [11], “Non-Toxic”; in data set [12], “Non-Toxic”. This compound gave a logS0 in [10] of -4.78.
